Laboratory results published in ChEMBL document CHEMBL4480367 (Medchemcomm, 2019).
Active and inactive are the calls of the source. No cut-off for these calls is given here.

How the values were obtained:
Saccharomyces cerevisiae = assay: Toxicity against yeast assessed as reduction in cell viability; assay type: organism-based
Method in brief: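 Control yeast strain carrying empty plasmid, induced in 2% galactose SC medium (pH 6.5) lacking leucine, with compounds at graded concentrations for 46–48 h at 30 °C. A600 was read. Toxicity value is the concentration inhibiting proliferation by 50%.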

[1] = Cytotoxicity against MDCK cells assessed as reduction in cell viability after 24 hrs by MTT assay; assay type: cell-based, Canis lupus familiaris; conditions: dog
Method in brief: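 MDCK cells were seeded at 2 × 10^4 per well and treated next day with graded concentrations in DMEM for 24 h. MTT (5 mg mL−1 solution) was added for 4 h at 37 °C, cells were lysed for 3 h, and A575 was read. CC50 is the concentration inhibiting cell growth by 50% versus control cultures.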

Matrix protein 2 = Matrix protein 2 (UniProt P0DOF8); assay: Inhibition of wild type Influenza A virus (A/chicken/Hubei/327/2004(H5N1)) M2 expressed in yeast cells after 46 to 48 hrs; assay type: cell-based
Matrix protein 2, sequence (P0DOF8 whole entry): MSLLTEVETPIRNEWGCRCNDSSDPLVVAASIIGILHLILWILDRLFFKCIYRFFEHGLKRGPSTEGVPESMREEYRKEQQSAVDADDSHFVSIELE
Method in brief: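 Yeast growth-restoration assay. Yeast carried the M2 coding sequence under the GAL1 promoter, grown in glucose SC medium (pH 6.5) lacking leucine, then washed and resuspended to A600 0.01 in 2% galactose SC medium. Compounds were added at graded concentrations; plates were incubated at 30 °C for 46–48 h and A600 was read. Hits were retested in triplicate for EC50.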

Influenza A virus [2] = assay: (§1) Antiviral activity against amantadine-sensitive Influenza A virus (A/chicken/Hubei/327/2004(H5N1)) infected in MDCK cells assessed as reduction in early stage viral replication by measuring viral titer at 1.7 uM measured after 12 hrs by crystal violet staining-based plaque reduction assay during time-of-addition assay; assay type: functional, organism-based
Influenza A virus [3] = assay: Antiviral activity against Influenza A virus H5N1; assay type: functional, organism-based
Influenza A virus [4] = assay: Antiviral activity against Influenza A virus (H1N1); assay type: functional, organism-based
Influenza A virus [5] = assay: as §1, with “4” for “1.7”; assay type: functional, organism-based
Influenza A virus [6] = assay: as §1, with “1.9” for “1.7”; assay type: functional, organism-based

Structure (SMILES)	Activity (Saccharomyces cerevisiae) [µM]	CC50 at 24 h [1] [µM]	EC50 (Matrix protein 2)	other results
O=S(=O)(NCc1csc2ccccc12)c1ccc(Cl)cc1	121.4	69.6		
N#Cc1ccc(S(=O)(=O)NCc2cc3ccccc3s2)cc1	> 204		Not Active	
O=S(=O)(NCc1cc2ccccc2s1)c1ccc(F)cc1	> 208.5		Not Active	
Cc1cc(CNS(=O)(=O)c2ccc(F)cc2)c(C)o1	> 236.5	138		
O=[N+]([O-])c1ccc(S(=O)(=O)NCc2cccs2)cc1	157.5	133		
O=S(=O)(NCc1cc2ccccc2s1)c1ccc(C(F)(F)F)cc1	> 180.4	> 180	Not Active	
NC12CC3CC(CC(C3)C1)C2 [AMANTADINE]	> 443	> 100		Activity (Influenza A virus [2]): Active
N#Cc1ccc(S(=O)(=O)NCc2csc3ccccc23)cc1	> 204	122		
O=S(=O)(NCc1cc2ccccc2s1)c1cccc(F)c1	> 180.5		Not Active	
Cc1cc(CNS(=O)(=O)c2ccc(Br)cc2)c(C)o1	72.6	29.6		
Cc1cc(CNS(=O)(=O)c2ccc([N+](=O)[O-])cc2)c(C)o1	> 215.9	> 152		
Cc1ccc(S(=O)(=O)NCc2csc3ccccc23)cc1	> 211.08	> 210		
O=[N+]([O-])c1ccc(S(=O)(=O)NCc2ccc(Cl)s2)cc1	> 201.3	128	Not Active	
CCOC(=O)C1=C[C@@H](OC(CC)CC)[C@H](NC(C)=O)[C@@H](N)C1.O=P(O)(O)O [OSELTAMIVIR PHOSPHATE]	> 214.5	> 163	Not Active	
CC1CC2=C(NC(=O)NC2c2ccc(O)c(Br)c2)c2ccccc21 (stereo not drawn)				EC50 (Influenza A virus [3]): 0.032 µM; EC50 (Influenza A virus [4]): 0.032 µM
NC(=O)c1nc(F)cnc1O				Activity (Influenza A virus [5]): Active
Cc1cc(CNS(=O)(=O)c2ccc(C#N)cc2)c(C)o1	168.8	105		
Cc1ccc(S(=O)(=O)NCc2cc3ccccc3s2)cc1	> 211.08	> 210	Not Active	
O=[N+]([O-])c1ccc(S(=O)(=O)NCc2ccsc2)cc1	> 224.6	139		

Structure (SMILES)	Activity (Saccharomyces cerevisiae) [µM]	CC50 at 24 h [1] [µM]	EC50 (Matrix protein 2)	other results
O=S(=O)(NCc1csc2ccccc12)c1ccccc1F	59.1		Not Active	
O=S(=O)(NCc1csc2ccccc12)c1ccc(C(F)(F)F)cc1	> 180.4	94.8	Not Active	
CC(=O)c1ccc(S(=O)(=O)NCc2csc3ccccc23)cc1	> 194	> 193		
O=S(=O)(NCc1cc2ccccc2s1)c1ccc(Br)cc1	> 176.2	> 174	Not Active	
Cc1cc(C(=O)NCCSCc2ccc([N+](=O)[O-])cc2)c(C)o1				EC50 (Influenza A virus [3]): 1.25 µM
O=S(=O)(NCc1cc2ccccc2s1)c1ccc(Cl)cc1	> 198.3		Not Active	
Cc1cc(CNS(=O)(=O)c2ccc(Cl)cc2)c(C)o1	123.43	55.7		
Cc1cc(CNS(=O)(=O)c2ccc([N+](=O)[O-])cc2)c(C)s1	> 205.3	> 204		
O=S(=O)(NCc1csc2ccccc12)c1ccc(F)cc1	133.8	98.6		
O=[N+]([O-])c1ccc(S(=O)(=O)NCc2cc3ccccc3s2)cc1	> 192.3	> 191	Not Active	
O=S(=O)(NCc1csc2ccccc12)c1ccc(Br)cc1	134.1	87.1		
O=S(=O)(NCc1csc2ccccc12)c1cccc(F)c1	> 208.5		Not Active	
Cc1cc(CNS(=O)(=O)c2ccc(F)cc2)c(C)s1	120.2		Not Active	
O=S(=O)(NCc1cc2ccccc2s1)c1ccccc1F	> 180.5		Not Active	
O=[N+]([O-])c1ccc(S(=O)(=O)NCc2csc3ccccc23)cc1	> 192.3	> 191		
Cc1cc(CNS(=O)(=O)c2ccc(Br)cc2)c(C)s1	133.2	56.4		Activity (Influenza A virus [6]): Active
Cc1cc(CNS(=O)(=O)c2ccc(Cl)cc2)c(C)s1	114.1	52.9		
Cc1cc(CNS(=O)(=O)c2ccc(C#N)cc2)c(C)s1	> 218.7	> 218		
O=[N+]([O-])c1ccc(S(=O)(=O)NCc2ccoc2)cc1	> 237.4	> 236		
